An excerpt weighted towards active compounds, which were near 1.5% of everything screened.
SUMO Mot1 rescue – inhibitors of SUMOylation pathway: yeast Mot1-301 growth rescue | growth rescue, % at 18.8 µM | S. cerevisiae Mot1-301 growth rescue, ATP luminescence, 38.5C; percent above DMSO median, 100 means doubled | 320,000 tested, 1% active;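 active means every valid replicate shows activation above 250% relative to neutral control wells; inactive means the rest, any valid replicate at or below 250%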
C2C12 statin – protects C2C12 myotubes from simvastatin toxicity; ATP luminescence, 48 h; scaled: DMSO 0, geranylgeraniol control 100; rescue of ATP level, % at 7.49 µM; 330,000 tested, 0.78% active;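 active means mean ATP rescue above about 67%, or every replicate alone reaching that limit, limit read from the data, passing the limit was not always enough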;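 further: myotubes were challenged with 10 µM simvastatin during compound exposure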
Cneo AK release – Cryptococcus neoformans lysis via adenylate kinase release; C. neoformans lysis, adenylate kinase release luminescence, 4 h; normalised: neutral wells 0, clomiphene wells 100; lysis activity, % at 15 µM; 360,000 tested, 0.2% active; AID 651654;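 active means mean lysis activity across replicates of at least 80%, whatever share of replicates individually reach that level; inactive means mean lysis activity below 80%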
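Assay system: log-phase C. neoformans yeast / Quantity: yeast cell density of 5 × 10^6 cells/mL / Medium: fresh YPD growth medium / Compound: single dose / Timing: static 4 h at 37 °C with compound, 1 h detection / Measured by: adenylate kinase release luminescence / Read-out: lysis from increased AK signal / Benchmarks: Clomiphene as positive lysis control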
Yeast Mot1 SUMO – yeast SUMO pathway inhibition in dose response | shares compounds with SUMO Mot1 rescue | S. cerevisiae Mot1-301 galactose growth, ATP luminescence, 24 h; -100 = growth of slx-deleted rescue strain | growth activity, percent, % at 42 µM | 2,300 tested, under 10 active;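 active means Signal drops as the depositor expects, and the fitted half-maximal dose is no more than ten times the top valid tested dose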;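 further: more negative values mean stronger growth rescue toward the control strain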
Of the large screens only hits and unclear results are named; the others gave an inactive call (follow-up assays come after a bar, where shown).

CCC(=O)N1C[C@@H](C)[C@H](OC)CN(C)C(=O)c2cc(NC(=O)Nc3cccc(F)c3)ccc2OC[C@@H]1C	none (no result: SUMO Mot1 rescue)
CCOC(=O)C1CC(c2ccccc2)=NNC1=O (configuration not stated)	SUMO Mot1 rescue 504 (no result: C2C12 statin, Cneo AK release) | Yeast Mot1 SUMO inactive
COc1ccc(NC(=O)c2ccc(COc3ccccc3Br)o2)cc1OC	none
O=C(COc1ccccc1Cl)NCCc1ccc2c(c1)OCCO2	none (no result: C2C12 statin, Cneo AK release)
Cc1nc(CCNC(=O)c2ccccc2)cs1	SUMO Mot1 rescue 641.2 (no result: C2C12 statin, Cneo AK release) | Yeast Mot1 SUMO inactive
O=C(O)C[C@H]1C[C@H]2c3cc(NC(=O)Nc4ccc(F)cc4)ccc3O[C@H]2[C@H](CO)O1	none (no result: SUMO Mot1 rescue)
Cc1ccccc1S(=O)(=O)N1CC[C@@H]2[C@@H](CO)Nc3ccc(-c4ccccc4F)cc3[C@@H]21	none (no result: SUMO Mot1 rescue)
Cc1cccc(OCCC(=O)Nc2ccc(F)c(F)c2)c1	SUMO Mot1 rescue 380 | Yeast Mot1 SUMO inactive
Cc1noc(C)c1S(=O)(=O)Nc1ccc2c(c1)CC(=O)N([C@@H](C)CO)C[C@@H](C)[C@H](CN(C)S(=O)(=O)c1ccccc1)O2	none (no result: SUMO Mot1 rescue)
CCOc1ccc(CN(CCC#N)C(=S)NC(=O)c2ccccc2)cc1	none (no result: C2C12 statin, Cneo AK release)
O=C(Nc1nnc(COc2ccc(F)cc2)s1)c1cccs1	SUMO Mot1 rescue 940 | Yeast Mot1 SUMO inactive
CCC(=O)c1ccc(OCC(=O)NC2CCCC2)cc1	none
COc1ccccc1C(=O)NNC(=O)Cc1ccccc1	none
C=CCn1c(N)cc(=O)nc1SCC(=O)Nc1ccccc1	none
O=C(NC1CCC1)[C@H]1[C@H](CO)[C@H]2Cn3c(ccc(C4=CCCC4)c3=O)[C@H]2N1C(=O)C1CCCC1	none (no result: SUMO Mot1 rescue)
COc1ccccc1NC(=O)c1nn(-c2cccc(C(F)(F)F)c2)ccc1=O	SUMO Mot1 rescue active | Yeast Mot1 SUMO inactive
COc1ccc(C(=O)N2C[C@H]3[C@@H](c4ccccc42)[C@H](CO)N3C(=O)c2ccc(F)cc2)cc1	none (no result: SUMO Mot1 rescue)
Cc1nc2ccc(NC(=O)c3ccco3)cc2s1	SUMO Mot1 rescue 363 (no result: C2C12 statin, Cneo AK release) | Yeast Mot1 SUMO inactive
CCCNC(=O)Nc1ccc2c(c1)OC[C@@H](C)N(C(=O)C1CCCCC1)C[C@@H](C)[C@H](OC)CN(C)C2=O	none (no result: SUMO Mot1 rescue)
CCCCCNC(=O)c1ccc2c(=O)n(CC3CCCO3)c(=O)[nH]c2c1 (configuration not stated)	SUMO Mot1 rescue 773 (no result: C2C12 statin) | Yeast Mot1 SUMO inactive
CO[C@H]1CN(C)C(=O)c2cc(NC(=O)C3CCOCC3)ccc2OC[C@H](C)N(C(C)=O)C[C@@H]1C	none (no result: SUMO Mot1 rescue)
COc1ccc(NC(=O)c2ccc(COc3ccccc3OC)o2)cc1OC	SUMO Mot1 rescue 476 | Yeast Mot1 SUMO inactive
O=C(C[C@@H]1CC[C@H]2[C@@H](COC[C@H](O)CN2Cc2cc(F)ccc2F)O1)N1CCc2ccccc2C1	none (no result: SUMO Mot1 rescue)
CC1=Nc2ccc(C)cc2N(Cc2ccccc2)C(=O)C1	SUMO Mot1 rescue 629 | Yeast Mot1 SUMO inactive
C[C@@H]1CN([C@@H](C)CO)C(=O)c2cc(NC(=O)Nc3ccc4c(c3)OCO4)ccc2O[C@@H]1CN(C)Cc1ccc(Cl)c(Cl)c1	none (no result: SUMO Mot1 rescue)
CC(C)NC(=O)N[C@@H]1CC[C@@H](CCNC(=O)C2CC2)O[C@H]1CO	none (no result: SUMO Mot1 rescue)
COc1ccc(OC)c(S(=O)(=O)Nc2ccccc2O)c1	none (no result: C2C12 statin, Cneo AK release)
O=c1nc(-c2ccccc2)c(-c2ccccc2)n[nH]1	none
Cc1ccc(NC(=O)Cn2c(CCC(=O)O)ccc2-c2cccs2)cc1	SUMO Mot1 rescue 526.5 | Yeast Mot1 SUMO inactive
Cc1cccc(OCC(=O)Nc2nnc(S(=O)(=O)N3CCC(C)CC3)s2)c1	none
Cc1ccc(-c2cnc3c(c2)C(=O)N([C@@H](C)CO)C[C@@H](C)[C@@H](CN(C)C(=O)c2cccnc2)O3)cc1	none (no result: SUMO Mot1 rescue)
COc1ccc(-c2cn(CC[C@H]3CC[C@@H](NC(=O)NC(C)C)[C@H](CO)O3)nn2)cc1	none (no result: SUMO Mot1 rescue)
O=C(c1ccco1)N(Cc1ccc(Cl)cc1)Cc1ccco1	none
COCC(=O)Nc1ccc2c(c1)[C@H]1C[C@H](CC(=O)NC3CCCCC3)O[C@H](CO)[C@H]1O2	none (no result: SUMO Mot1 rescue)
O=C(NCc1ccco1)c1ccc(Br)c(S(=O)(=O)N2CCCCC2)c1	SUMO Mot1 rescue 584 | Yeast Mot1 SUMO inactive
O=C(Nc1ccc(Cl)cc1)C1CCCC1	none
O=C(O)CCC(=O)N1N=C(c2c(-c3ccccc3)c3cc(Cl)ccc3[nH]c2=O)CC1c1ccco1 (configuration not stated)	SUMO Mot1 rescue 377 (no result: C2C12 statin, Cneo AK release) | Yeast Mot1 SUMO inactive
